Laboratory results from ChEMBL document CHEMBL1158037, “Taraxasterane- and ursane-type triterpenes from Nerium oleander and their biological activities” (J Nat Prod, 2006).

Legend:
A549 [1] = assay: Antiinflammatory activity in human A549 cells assessed as inhibition of ICAM1 induction pretreated for 1 hr before IL1alpha challenge and incubated for 6 hrs in presence of IL1alpha; format: functional, cell-based
Procedure, shortened: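 A549 cells (human lung carcinoma, used as endothelial model) exposed to a range of compound concentrations for 1 h, then IL-1α added and culture continued 6 h. ICAM-1 measured by primary and secondary antibodies plus enzyme substrate, absorbance at 415 nm. Triplicate cultures; IC50 reported.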

A549 [2] = assay: Cytotoxicity against human A549 cells after 24 hrs by MTT assay; format: functional, cell-based; details: A549, 24 h
Procedure, shortened: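 A549 cells incubated 24 h with serial dilutions of compound; viability (%) by MTT used to derive IC50. Triplicate cultures.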

[3] = Cytotoxicity against human WI38 cells by WST-8 assay; format: cell-based; details: WI-38
Procedure, shortened: (§1)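 Growth inhibition of WI-38, VA-13 and HepG2 cells, with Taxol and ADM as positive controls; IC50 taken as concentration giving 50% growth inhibition.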

WI-38 VA13 = assay: Cytotoxicity against human VA-13 cells by WST-8 assay; format: functional, cell-based; procedure, shortened: as §1
[4] = Cytotoxicity against human Hep G2 by WST-8 assay; format: functional; details: HepG2; procedure, shortened: as §1

SMILES | IC50 (A549 [1]) [µM] | IC50 (A549 [2]) [µM] | IC50 [3] [µM] | IC50 (WI-38 VA13) [µM] | IC50 [4] [µM]
C[C@H]1[C@H](C)CC[C@]2(C=O)CC[C@]3(C)C(=CC[C@@H]4[C@@]5(C)CC[C@H](O)C(C)(C)[C@@H]5CC[C@]43C)[C@H]12 | 158 | 205 | 94.7 | 85.4 | 99
C[C@H]1[C@H](C)CC[C@]2(O)CC[C@]3(C)C(=CC[C@@H]4[C@@]5(C)CC[C@H](O)C(C)(C)[C@@H]5CC[C@]43C)[C@H]12 | > 316 | > 316 | 20.1 | 108 | 21.1
CO[C@H]1O[C@@]2(C)CC[C@@]13CC[C@]1(C)[C@H](CC[C@@H]4[C@@]5(C)CC[C@H](O)C(C)(C)[C@@H]5CC[C@]41C)[C@H]3[C@@H]2C | 80 | 76 | 11.8 | 11.7 | 10.3
C[C@H]1[C@@H]2[C@H]3CC[C@@H]4[C@@]5(C)CC[C@H](O)C(C)(C)[C@@H]5CC[C@@]4(C)[C@]3(C)CC[C@@]23C=C[C@]1(C)OC3 | > 316 | > 316 | 83.8 | 111 | 155
